The nature of data set [1]: Intrinsic clearance in human liver microsomes assessed per mg of protein. The format is ADME, Microsome. In short, it runs like this: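 Stability in human liver microsomes reported as intrinsic clearance, µL/min/mg microsomal protein.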
A short description of data set [2]: Intrinsic clearance in rat liver microsomes assessed per mg of protein. The format is ADME, Microsome. In short, it runs like this:
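Rat liver microsomes; stability expressed as intrinsic clearance in µL/min/mg of microsomal protein.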

Data set [3] addresses T1, Extracellular calcium-sensing receptor (Homo sapiens, UniProt P41180).
T1 sequence (P41180 whole entry): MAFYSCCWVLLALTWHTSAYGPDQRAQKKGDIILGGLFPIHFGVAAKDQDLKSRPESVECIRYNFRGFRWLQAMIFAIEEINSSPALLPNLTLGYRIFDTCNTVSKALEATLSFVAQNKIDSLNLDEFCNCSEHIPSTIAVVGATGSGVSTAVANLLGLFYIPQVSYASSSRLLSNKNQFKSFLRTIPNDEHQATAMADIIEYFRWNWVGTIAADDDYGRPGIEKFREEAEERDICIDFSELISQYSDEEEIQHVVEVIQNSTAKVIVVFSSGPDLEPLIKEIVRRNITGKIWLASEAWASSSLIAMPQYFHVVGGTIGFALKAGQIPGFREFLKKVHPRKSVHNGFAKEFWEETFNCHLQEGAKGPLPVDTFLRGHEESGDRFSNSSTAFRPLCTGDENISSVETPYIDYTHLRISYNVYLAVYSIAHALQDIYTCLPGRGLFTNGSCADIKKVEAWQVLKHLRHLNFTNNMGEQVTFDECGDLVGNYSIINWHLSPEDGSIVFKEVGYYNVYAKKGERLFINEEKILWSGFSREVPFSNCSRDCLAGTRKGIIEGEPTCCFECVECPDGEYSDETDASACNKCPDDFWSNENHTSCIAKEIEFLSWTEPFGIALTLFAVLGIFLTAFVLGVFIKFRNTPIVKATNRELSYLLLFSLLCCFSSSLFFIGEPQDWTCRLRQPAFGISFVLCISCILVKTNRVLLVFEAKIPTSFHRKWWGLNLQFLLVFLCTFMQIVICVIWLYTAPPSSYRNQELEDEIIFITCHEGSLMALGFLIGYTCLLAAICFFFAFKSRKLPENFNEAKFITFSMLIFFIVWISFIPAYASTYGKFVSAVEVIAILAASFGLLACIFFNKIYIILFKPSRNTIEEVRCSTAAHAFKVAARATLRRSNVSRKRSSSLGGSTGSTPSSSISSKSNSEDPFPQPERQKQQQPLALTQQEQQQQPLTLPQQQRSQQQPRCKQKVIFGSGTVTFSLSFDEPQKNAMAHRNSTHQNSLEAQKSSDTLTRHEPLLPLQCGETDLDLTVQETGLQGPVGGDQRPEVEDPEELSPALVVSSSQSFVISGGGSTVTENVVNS
The data set is described as follows: Negative allosteric modulator activity at human recombinant calcium sensing receptor expressed in HEK cells. The format is functional, cell-based, HEK293. The method, boiled down:
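Human recombinant CaSR expressed in HEK cells; potency from n = 3 determinations.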

Data set [4] can be described thus: Lipophilicity, log D of the compound. The format is physicochemical. As to conditions: octanol/water.
The subject of data set [5] is Rattus norvegicus. Nature of the data set: Clearance in Sprague-Dawley rat at 1 mg/kg, iv. The conditions noted are these: in vivo.
Data set [6] in a line: Half life in Sprague-Dawley rat at 1 mg/kg, iv. The format is ADME, organism-based. Further details: dose 1 mg/kg, route intravenous. As to conditions: in vivo. The method, boiled down:
(§1)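 Intravenous dosing at 1 mg/kg to rats; volume of distribution, plasma clearance (mL/min/kg) and half-life derived from the iv plasma profile.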

The nature of data set [7]: Oral bioavailability in Sprague-Dawley rat. The format is ADME, organism-based. The conditions noted are these: in vivo.
Data set [8] is described as follows: Volume of distribution in Sprague-Dawley rat at 1 mg/kg, iv. The format is ADME, organism-based. Further details: dose 1 mg/kg, route intravenous. As to conditions: in vivo. The method, boiled down: as §1
Data set [9] can be described thus: Clearance in Sprague-Dawley rat at 1 mg/kg, iv. The format is ADME, organism-based. Further details: dose 1 mg/kg, route intravenous. As to conditions: in vivo. In short, it runs like this:
as §1

Data set [10] in a line: Inhibition of cytochrome P450. The format is ADME.
The subject of data set [11] is Rattus norvegicus. Nature of the data set: Toxicity in Sprague-Dawley rat assessed as incidence of adverse effect at 500 mg/kg in 4 day drug toleration study. The format is organism-based. Further details: dose 500 mg/kg. As to conditions: in vivo, 96 h. In short, it runs like this: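 Rats given 500 mg/kg over a 4 day toleration study, monitored for adverse effects.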

The nature of data set [12]: Oral bioavailability in Sprague-Dawley rat at 10 mg/kg. The conditions noted are these: in vivo. The format is ADME, organism-based. The method, boiled down: (§2)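 Oral dosing at 10 mg/kg to rats; total plasma Cmax and oral bioavailability determined from plasma exposure, alongside the 1 mg/kg iv leg.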
Data set [13] addresses hERG (KCNH2) (Homo sapiens, UniProt Q12809). Nature of the data set: Inhibition of human ERG at 10 uM by whole cell voltage clamp technique.
Data set [14] is described as follows: Cmax in Sprague-Dawley rat at 10 mg/kg, po. The format is ADME, organism-based. Further details: dose 10 mg/kg, route oral. As to conditions: in vivo. The method, boiled down:
as §2

Data set [15] has as its system Rattus norvegicus. The data set is described as follows: Increase in PTH (1-84) release response in Sprague-Dawley rat at 10 mg/kg, po by PTH ELISA. The format is functional, organism-based. Further details: dose 10 mg/kg.
Data set [16] addresses Extracellular calcium-sensing receptor (Homo sapiens) (UniProt P41180). Nature of the data set: Negative allosteric modulator activity at human calcium sensing receptor expressed in HEK cells.

Calls of active or inactive are those of the source. No cut-off for these calls is given here.

Experimental findings from ChEMBL document CHEMBL1781979, “The discovery of novel calcium sensing receptor negative allosteric modulators” (Bioorg Med Chem Lett, 2009) are described below.

Sequence of hERG (KCNH2) (Q12809 whole entry): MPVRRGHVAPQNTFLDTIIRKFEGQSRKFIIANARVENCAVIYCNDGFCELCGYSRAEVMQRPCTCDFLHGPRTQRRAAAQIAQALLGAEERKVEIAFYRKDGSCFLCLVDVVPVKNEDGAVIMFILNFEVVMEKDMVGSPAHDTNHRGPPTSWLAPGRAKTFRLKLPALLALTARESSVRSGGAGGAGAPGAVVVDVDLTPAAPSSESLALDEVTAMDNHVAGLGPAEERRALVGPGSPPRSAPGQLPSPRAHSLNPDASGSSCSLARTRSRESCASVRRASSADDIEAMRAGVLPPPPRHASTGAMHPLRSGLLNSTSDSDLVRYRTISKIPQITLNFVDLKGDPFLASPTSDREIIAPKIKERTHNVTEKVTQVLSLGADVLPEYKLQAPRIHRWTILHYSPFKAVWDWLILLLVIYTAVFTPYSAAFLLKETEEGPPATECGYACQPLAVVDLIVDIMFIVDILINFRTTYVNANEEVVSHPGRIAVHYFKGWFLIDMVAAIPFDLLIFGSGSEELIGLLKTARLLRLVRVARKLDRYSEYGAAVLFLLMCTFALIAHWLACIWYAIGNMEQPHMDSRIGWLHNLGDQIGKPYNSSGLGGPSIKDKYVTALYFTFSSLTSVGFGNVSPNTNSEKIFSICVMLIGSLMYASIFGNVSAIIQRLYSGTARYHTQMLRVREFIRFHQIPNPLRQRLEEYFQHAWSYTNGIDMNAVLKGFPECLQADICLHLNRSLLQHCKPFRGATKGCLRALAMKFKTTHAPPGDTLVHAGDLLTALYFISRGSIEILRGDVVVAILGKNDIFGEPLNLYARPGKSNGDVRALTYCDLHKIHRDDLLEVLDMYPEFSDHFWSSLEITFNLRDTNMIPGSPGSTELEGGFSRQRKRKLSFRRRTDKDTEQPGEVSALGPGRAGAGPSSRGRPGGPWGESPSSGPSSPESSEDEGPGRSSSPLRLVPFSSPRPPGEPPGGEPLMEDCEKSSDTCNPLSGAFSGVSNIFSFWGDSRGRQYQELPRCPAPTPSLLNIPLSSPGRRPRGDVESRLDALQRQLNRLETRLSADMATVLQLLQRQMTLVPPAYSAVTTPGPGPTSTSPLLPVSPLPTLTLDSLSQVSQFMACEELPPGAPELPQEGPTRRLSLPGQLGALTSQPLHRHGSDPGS

Regarding `CC(C)(Cc1ccc2ccccc2c1)NC[C@@H](O)COc1cccc(Cl)c1C#N`, the figures for the microsomal CLint in [1] and in data set [2] were 157 µL/min/mg and > 100 µL/min/mg, respectively. For the same compound, in [3], the IC50 was 23 nM.

With `CC(C)(CC1Cc2ccccc2C1)NC[C@@H](O)COc1cc(C2CC3CC2C2C(C(=O)O)C32)cc(F)c1F` (mixture of isomers), the intrinsic metabolic clearance (microsomal CLint) in data set [1] was found to be 19 µL/min/mg; in [2] it was 35 µL/min/mg. Besides, in data set [3], the IC50 amounted to 56 nM. Also, the logD in data set [4] turned out to be 2.6.

`CC(C)(CC1Cc2ccccc2C1)NC[C@@H](O)COc1cccc(C2CC3CC2C2C(C(=O)O)C32)c1` (mixture of isomers): the microsomal CLint in data set [1] was determined as 15 µL/min/mg; in [2], 50 µL/min/mg. For the same compound, the IC50 in data set [3] was 900 nM.

For the compound `CC(C)(CC1Cc2ccccc2C1)NC[C@@H](O)COc1cc(C2CC3CC2C2C(C(=O)O)C32)ccc1C#N` (mixture of isomers), the CL in [5] was determined as 83 mL/min/kg. Moreover, the microsomal CLint was 17 µL/min/mg in [1] and 25 µL/min/mg in data set [2]. This compound also had a half-life in data set [6] of 1.5 h. Also, the bioavailability in data set [7] is < 10%. The compound further showed a Vd in [8] of 5 L/kg. The IC50 in data set [3] was 6 nM. The compound further returned a clearance in data set [9] of 70 mL/min/kg. Also, the logD in data set [4] worked out at 2.

Consider `Cc1ccc(CC(C)(C)NC[C@@H](O)COc2cccc(C3CC4CC3C3C(C(=O)O)C43)c2)cc1F` (mixture of isomers), for which the values for the microsomal CLint in data set [1] and in [2] were 23 µL/min/mg and 38 µL/min/mg, respectively. Also, the IC50 in data set [3] amounted to 3500 nM.

Turning to `Cc1ccc(CC(C)(C)NC[C@@H](O)COc2cc(C3CC4CC3C3C(C(=O)O)C43)ccc2F)cc1F` (mixture of isomers), the microsomal CLint in [1] was 20 µL/min/mg. Moreover, the IC50 in data set [3] was 300 nM.

In data set [5], `Cc1ccc(CC(C)(C)NC[C@@H](O)COc2cc(C3CC4CC3C3C(C(=O)O)C43)ccc2C#N)cc1F` (mixture of isomers) had a CL of 83 mL/min/kg. Besides, the intrinsic clearance (microsomal CLint) in data set [1] amounted to 15 µL/min/mg; in data set [2], 27 µL/min/mg. The half-life in data set [6] is 1.5 h. Moreover, the bioavailability in data set [7] was < 10%. In data set [8], this compound came in with a distribution volume (Vd) of 5 L/kg. Further, the IC50 in data set [3] stood at 23 nM. The compound also displayed a clearance in data set [9] of 70 mL/min/kg. Further, in data set [4], the logD came to 2.3.

In the case of `CC(C)(CN1Cc2ccccc2C1=O)NC[C@@H](O)COc1cc(C2CC3CC2C2C(C(=O)O)C32)ccc1C#N` (mixture of isomers), the microsomal CLint in [1] is 9 µL/min/mg; in [2], < 10 µL/min/mg. The 50% inhibitory concentration (IC50) in data set [3] came to 350 nM.

`Cc1ccc(CC(C)(C)NC[C@@H](O)CO[C@H](C)c2ccccc2C2CC3CC2C2C(C(=O)O)C32)cc1F` (mixture of isomers): the intrinsic clearance (microsomal CLint) in data set [1] was determined as 35 µL/min/mg; in [2], 45 µL/min/mg. For the same compound, in data set [10], the “inhibition (INH)” value was “Not Active”. In data set [11], the Activity result is given as “Non-toxic”. Further, the bioavailability in data set [12] was > 60%. Also, the inhibition at 10 µM in data set [13] was < 10%. The same compound showed a Cmax in data set [14] of 1000 nM. The result in data set [15] was Active. For the same compound, in [3], the half-maximal inhibitory concentration (IC50) came to 25 nM. Besides, the logD in data set [4] stood at 2.4.

On to `C[C@@H](OC[C@H](O)CNC(C)(C)Cc1ccc(Cl)cc1F)c1ccccc1C1CC2CC1C1C(C(=O)O)C21` (mixture of isomers), for which the values for the intrinsic clearance (microsomal CLint) in data set [1] and in [2] were 16 µL/min/mg and 14 µL/min/mg, respectively. The IC50 in data set [3] was determined as 50 nM. In data set [4], the pH-dependent lipophilicity (logD) came to 2.8.

`Cc1ccc(CC(C)(C)NC[C@@H](O)CO[C@H](C)c2ccccc2C2CC3CC2C2C(C(=O)O)C32)cc1Cl` (mixture of isomers) returned an intrinsic metabolic clearance (microsomal CLint) in [1] of 33 µL/min/mg. The concentration for half-maximal inhibition (IC50) in [3] turned out to be 18 nM. Moreover, the logD in [4] turned out to be 2.6.

Take `C[C@@H](OC[C@H](O)CNC(C)(C)CC1Cc2ccccc2C1)c1ccccc1C1CC2CC1C1C(C(=O)O)C21` (mixture of isomers): the microsomal CLint came to 23 µL/min/mg in data set [1] and 38 µL/min/mg in data set [2]. The half-maximal inhibitory concentration (IC50) in data set [3] came to 3500 nM.

For the compound `CC(C)(CC1Cc2ccccc2C1)NC[C@@H](O)COc1cc(CCC(=O)O)cc(F)c1F` [RONACALERET], the microsomal CLint is < 8 µL/min/mg in data set [1] and 90 µL/min/mg in data set [2]. This compound also came in with a bioavailability in data set [12] of 12%. Besides, the inhibition at 10 µM in data set [13] was < 10%. In [14], this compound came in with a maximum concentration (Cmax) of 300 nM. Further, the outcome in data set [15] was inactive. The IC50 in data set [3] came to 146 nM; in [16] it was 320 nM. This compound displayed a logD in [4] of 1.5.
